# This is a sample that favours compounds with a hit; in the whole collection about 2.3% have one here.
# TRPC6 inh: mouse TRPC6 channel inhibition; Q61143; HEK293-TRPC6, membrane potential dye, ACh-evoked depolarization; hits give low values; B-score at 10 µM; 1.1% of 310,000 active;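 active = B-score under library mean minus 3 SD, initial fluorescence not abnormally high, positive integrated signal ratio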;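 also: B-score derived from integrated fluorescence ratio over the kinetic read; more negative B-score means stronger inhibition of depolarization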
# TRPC4 inh: TRPC4 (mouse) channel inhibition | Q9QUQ5 | HEK293 TRPC4beta/mu-opioid, DAMGO-evoked Fluo4 calcium flux; hits give low values | B-score at 10 µM | 0.39% of 300,000 active;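 active = B-score over 3 SD under the library average, no early fluorescence shift, positive overall ratio signal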
# Target sequence (Q9QUQ5 whole entry, looked up): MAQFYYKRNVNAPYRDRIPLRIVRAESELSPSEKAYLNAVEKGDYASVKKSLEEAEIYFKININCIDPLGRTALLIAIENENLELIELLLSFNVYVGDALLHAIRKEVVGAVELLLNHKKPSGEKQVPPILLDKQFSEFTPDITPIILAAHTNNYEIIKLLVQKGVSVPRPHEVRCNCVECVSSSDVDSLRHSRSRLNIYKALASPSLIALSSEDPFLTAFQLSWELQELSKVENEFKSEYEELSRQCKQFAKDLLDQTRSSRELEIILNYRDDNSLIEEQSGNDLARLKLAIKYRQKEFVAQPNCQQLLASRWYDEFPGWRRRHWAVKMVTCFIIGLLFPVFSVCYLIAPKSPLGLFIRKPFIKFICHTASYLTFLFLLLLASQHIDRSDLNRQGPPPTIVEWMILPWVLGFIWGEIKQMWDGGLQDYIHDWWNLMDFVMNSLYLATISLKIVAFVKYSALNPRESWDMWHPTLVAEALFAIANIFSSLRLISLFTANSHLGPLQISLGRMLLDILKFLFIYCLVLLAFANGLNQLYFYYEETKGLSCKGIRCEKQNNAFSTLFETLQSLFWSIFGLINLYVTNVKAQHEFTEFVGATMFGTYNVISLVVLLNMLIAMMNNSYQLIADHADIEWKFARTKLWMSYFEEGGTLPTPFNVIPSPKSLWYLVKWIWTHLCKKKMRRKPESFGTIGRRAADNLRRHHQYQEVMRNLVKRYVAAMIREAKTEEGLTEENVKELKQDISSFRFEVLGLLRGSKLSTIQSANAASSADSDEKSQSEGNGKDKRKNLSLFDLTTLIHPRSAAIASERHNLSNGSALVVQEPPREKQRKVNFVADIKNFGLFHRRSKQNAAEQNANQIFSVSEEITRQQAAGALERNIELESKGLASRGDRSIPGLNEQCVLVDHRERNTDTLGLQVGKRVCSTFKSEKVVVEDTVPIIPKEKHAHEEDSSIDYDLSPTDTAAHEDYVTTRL
#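 Material: HEK293 cells with stable TRPC4beta plus mu-opioid receptor expression; probe or stimulus: DAMGO in two steps, submaximal then maximal; technique: Fluo4 calcium fluorescence by kinetic imaging, 5 s 1 Hz baseline; measure: integrated fluorescence ratio relative to baseline, converted to per-well B score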
# TRPC6 activator: mouse TRPC6 channel activation; B-score at 10 µM; Q61143; 0.13% of 310,000 active; HEK293-TRPC6 membrane potential dye fluorescence; hits give high values;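 active = B-score of the integrated fluorescence ratio above library mean plus 3 SD, and starting fluorescence ratio within library mean plus 5 SD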;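 also: higher score means more depolarization so channel activation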
# TRPC4 agonist: opens the mouse TRPC4 cation channel. Q9QUQ5. HEK293 TRPC4beta/mu-opioid, Fluo4 calcium fluorescence; hits give high values. B-score at 10 µM. 0.49% of 310,000 active. AID 2237;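 active = B-score above 5 SD of library B-scores, and initial fluorescence ratio not above library mean plus 5 SD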;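 also: positive B-score marks a calcium rise read as TRPC4 activation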
#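 System – HEK293 cells stably co-expressing mouse TRPC4beta and mu-opioid receptor · Signal – Fluo4 calcium-sensitive dye fluorescence, kinetic, 1 Hz baseline · Benchmarks – buffer (low) and maximal DAMGO (high) · Read-out – B score of integrated fluorescence ratio per well · Incubation – dye loading 45 min room temperature, 110 s kinetic read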
# TRPC4 potent: TRPC4 (mouse) allosteric potentiation. Q9QUQ5. HEK293 TRPC4beta/mu-opioid, DAMGO EC20, Fluo-4 Ca2+ flux; hits give high values. B-score at 10 µM. 0.42% of 310,000 active. AID 2227;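 active = B-score of calcium response area above 5 SD of library B-scores, with initial fluorescence ratio within 5 SD of library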;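 also: B-score of integrated fluorescence ratio over time as area under calcium response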
# TRPC4 sel inh 2: mouse TRPC4 off-target activity of TRPC6 inhibitors, second screen; inhibition, % at 10 µM; shares compounds with TRPC6 inh; AID 2776; HEK293 TRPC4/MOR, membrane potential dye fluorescence; channel activated by saturating DAMGO dose; 42% of 920 active;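 active = compounds whose fluorescence signal differed from control wells by over 3 SD, either direction, in both duplicate plates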
# TRPC4 spec: mouse TRPC4 off-target activity of TRPC6 inhibitors; shares compounds with TRPC6 inh; HEK293 TRPC4/mu-opioid, membrane potential fluorescence; activity change, negative = inhibition, % at 10 µM; 61% of 920 active;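 active = rise or fall in signal beyond 3 SD of buffer-only wells in both replicate plates, either sign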;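 also: integrated kinetic ratio of fluorescence range over baseline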
# HEK293 MPD ctr 2-1: second counter-screen for TRPC6 inhibitors: parental HEK293 cells. signal change vs control, % at 10 µM. 31% of 920 active. parental HEK293 membrane potential dye fluorescence; maximal acetylcholine challenge after compound addition. shares compounds with TRPC6 inh;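 active = membrane potential signal moving either way by over 3 SD of the maximum-effect control, in both duplicate plates, meaning non-specific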
# HEK293 MPD ctr-1: checks TRPC6 inhibitor effects in parental HEK293 cells; shares compounds with TRPC6 inh; parental HEK293 membrane potential dye fluorescence; membrane potential signal change, % at 10 µM; 60% of 920 active;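 active = membrane potential signal shifting up or down by more than 3 SD of buffer-only wells, on both duplicate plates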
# HEK293 MPD ctr-2: checks TRPC6 modulator effects in parental HEK293 cells; shares compounds with TRPC6 inh; membrane potential signal change, % at 10 µM; membrane potential dye fluorescence; 51% of 2,400 active;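 active = membrane potential signal moves up or down beyond 5 SD from buffer-only wells, on both duplicate plates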
# HEK293 MPD ctr 2-2: second check of TRPC6 modulator effects in parental HEK293 cells. shares compounds with TRPC6 inh. membrane potential dye fluorescence; after compound, maximal acetylcholine stimulation. inhibition, % at 10 µM. 14% of 2,400 active;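 active = membrane potential signal drops by more than 5 SD from the mean control signal, in both duplicate plates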;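 also: plate controls were acetylcholine ECmax control wells for no effect and buffer only wells for full effect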
# TRPC4/MOR mod: selectivity of TRPC6 modulators against mouse TRPC4; percent change from control (negative = decrease, positive = increase), % at 10 µM; 69% of 2,400 active; shares compounds with TRPC6 inh; HEK293 TRPC4/mu-opioid, membrane potential fluorescence;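 active = membrane potential signal moved up or down beyond 5 SD of buffer control wells, in both duplicate plates, actives on both sides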;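 also: plate controls were assay buffer wells for no effect and DAMGO maximal-effect wells for full effect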
# TRPC4/MOR inh 2: second check of whether TRPC6 modulators also affect mouse TRPC4 | shares compounds with TRPC6 inh | HEK293 TRPC4/mu-opioid, membrane potential dye fluorescence; stimulated with maximal-effect DAMGO | inhibition, % at 10 µM | 55% of 2,400 active | AID 488928;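 active = drop in membrane potential signal beyond 5 SD of the control wells in both duplicate plates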;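 also: TRPC4 counter screen for TRPC6 hits run under conditions tuned for TRPC6 not TRPC4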
# TRPC6 inh conf: confirmation of mouse TRPC6 inhibitors. shares compounds with TRPC6 inh. HEK293-TRPC6, membrane potential dye, ACh-evoked depolarization. inhibition, % at 10 µM. 43% of 3,300 active. AID 488960;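 active = fluorescence ratio falls more than 5 SD below the full-stimulation control mean, in both duplicate runs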;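 also: integrated fluorescence ratio of peak minus minimum over baseline after agonist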
# TRPC6 act confirm: confirmation of mouse TRPC6 activators; shares compounds with TRPC6 inh; HEK293-TRPC6 membrane potential dye fluorescence, FDSS; activation, % at 10 µM; 11% of 2,800 active; AID 488961;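 active = ratio signal rise beyond 5 SD above unstimulated control wells' mean, seen in both duplicate runs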;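 also: plate controls were buffer EC0 wells for no effect and acetylcholine ECmax response for full effect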
# Starred values were filed as active, the others as inactive; i = inactive; · = no result given.
SMILES,TRPC6 inh,TRPC4 inh,TRPC6 activator,TRPC4 agonist,TRPC4 potent,HEK293 MPD ctr-2,HEK293 MPD ctr 2-2,TRPC4/MOR mod,TRPC4/MOR inh 2,TRPC6 inh conf,TRPC6 act confirm,others
COc1ccc(OC)c(Cc2nnc(CCC(=O)NC3CCCCC3)o2)c1,i,i,i,i,i,·,·,·,·,·,·,
CN(C)CCNc1cc(-c2ccncc2)nc2ccccc12,-11*,i,i,i,15*,-328%*,90%*,-81%*,78%*,75%*,i,
Cc1cc(C)n(-c2nnc(C)n2/N=C/c2ccccc2OCc2ccccc2Cl)n1,i,i,13*,i,i,474%*,i,85%*,i,i,116%*,
COc1ccc2c(Cl)c(-c3nnc(SCC(N)=O)n3C)sc2c1,i,i,i,i,i,·,·,·,·,·,·,
O=C(O)/C(=C\c1ccccc1)c1ccc2ccccc2c1,i,i,i,i,i,·,·,·,·,·,·,
N=c1c(S(=O)(=O)c2ccccc2)cc2c(=O)n3ccccc3nc2n1CCCN1CCOCC1,-5.5*,i,i,i,i,-142%*,i,-41%*,51%*,50%*,i,
COc1ccc(C(=O)OCC2CC(c3ccccc3)=NO2)cc1OC (centres undefined),-5.1*,i,i,i,i,i,i,i,i,i,i,
CCNC(=S)N(CCc1c(C)[nH]c2ccc(Cl)cc12)Cc1cccnc1,-5.8*,i,i,i,i,i,i,i,i,i,i,
CCOC(=O)c1[nH]ncc1CN1CCC(Cc2ccccc2)(C(=O)OCC)CC1,i,i,i,i,i,·,·,·,·,·,·,
Cc1cc(NCc2ccccn2)nc2ccccc12,-8.9*,i,i,i,i,·,·,·,·,95%*,i,TRPC4 sel inh 2=49%*;TRPC4 spec=-20%*;HEK293 MPD ctr 2-1=i;HEK293 MPD ctr-1=-292%*
O=[N+]([O-])c1cccc(OCCCN2CCC(Cc3ccccc3)CC2)c1,-7.1*,i,i,i,i,·,·,·,·,88%*,i,TRPC4 sel inh 2=16%*;TRPC4 spec=-12%*;HEK293 MPD ctr 2-1=i;HEK293 MPD ctr-1=-224%*
CCOC(=O)c1ccc(NC(=O)c2ccc[n+]([O-])c2)cc1,i,i,i,i,i,·,·,·,·,·,·,
COc1cc2c(cc1OC)C(C)N(S(=O)(=O)c1ccc(C)cc1)CC2 (centres undefined),-6.9*,i,i,i,i,·,·,·,·,i,·,TRPC4 sel inh 2=i;TRPC4 spec=-0.1%*;HEK293 MPD ctr 2-1=i;HEK293 MPD ctr-1=1.0%*
COc1ccccc1CC(=O)NC1CCCCCC1,i,i,i,i,i,·,·,·,·,·,·,

# Source: PubChem (Johns Hopkins Ion Channel Center)
